Data published in ChEMBL document CHEMBL1157543, “Synthesis and biological evaluation of polysulfated oligosaccharide glycosides as inhibitors of angiogenesis and tumor growth” (J Med Chem, 2010).
Active and inactive are the calls of the source. The calls are words filed in the database; no cut-off is given here.

What was measured:
[1] = Toxicity in rat aortic endothelium assessed as microvessel sprouts at 10 and 50 uM after 6 or 7 days; assay type: tissue-based, Sprague-Dawley, Aorta; details: ex_vivo, 168 h
How it was run: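 Aortic ring viability check: on day 6 or 7, compound or medium was withdrawn and complete medium with VEGF (typically 10 ng/mL) was added for up to 7 more days. New microvessel sprouting was taken as a sign of viable tissue.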

[2] = system: Plasma; assay: Anticoagulant activity in human plasma by heptest; assay type: functional
How it was run: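 Heptest clot assay. Plasma (centrifuged 1800g, 10 min, used within 30 min) incubated with compound 2 min at 37 °C. Factor Xa added, 2 min at 37 °C, then clotting started with Recalmix; read on a ball coagulometer. Normal range 13–20 s; means of two determinations.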

[3] = biological target: Fibroblast growth factor 2 (Homo sapiens, UniProt P09038); assay: Binding affinity to FGF2 by surface plasmon-based solution affinity assay
How it was run: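 Surface plasmon resonance solution affinity assay on heparin-coated CM4 chips. FGF-2 binding run in HBS-EP containing 300 mM NaCl. Kd is the mean of at least duplicate measurements ± SD.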

[4] = biological target: T1, Vascular endothelial growth factor A, long form (Homo sapiens, UniProt P15692); assay: Binding affinity to VEGF by surface plasmon-based solution affinity assay
T1 sequence (P15692 whole entry): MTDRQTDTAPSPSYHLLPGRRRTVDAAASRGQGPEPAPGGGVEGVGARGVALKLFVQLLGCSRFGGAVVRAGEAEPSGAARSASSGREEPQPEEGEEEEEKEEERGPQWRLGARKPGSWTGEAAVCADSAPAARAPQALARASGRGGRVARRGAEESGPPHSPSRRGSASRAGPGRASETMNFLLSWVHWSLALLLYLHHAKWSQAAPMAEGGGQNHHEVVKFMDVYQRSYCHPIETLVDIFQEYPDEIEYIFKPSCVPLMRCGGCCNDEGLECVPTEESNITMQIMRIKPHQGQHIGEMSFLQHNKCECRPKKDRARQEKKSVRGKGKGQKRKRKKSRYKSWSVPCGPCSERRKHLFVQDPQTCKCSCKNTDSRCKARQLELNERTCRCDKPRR
How it was run: (§1)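 Surface plasmon resonance solution affinity assay on heparin-coated CM4 chips. Buffer: HBS-EP (10 mM HEPES pH 7.4, 150 mM NaCl, 3.0 mM EDTA, 0.005% polysorbate 20). Kd is the mean of at least duplicate measurements ± SD.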

[5] = system: HUVEC; assay: Cytotoxicity against HUVEC; assay type: cell-based; details: human
[6] = system: HUVEC; assay: Inhibition of FGF2-induced HUVEC cell proliferation; assay type: functional, cell-based; details: Homo sapiens
How it was run: (§2)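 HUVECs seeded at 1–3 × 10^3 per well in EGM with 2% FBS and gentamicin. Proliferation driven by VEGF, FGF-1 or FGF-2; compound added typically at seven concentrations (1–50 μM) in triplicate. After 70 h, MTS reagent added for 2 h and A490 read. IC50 obtained from blank-subtracted curves.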

[7] = biological target: Fibroblast growth factor 1 (Homo sapiens, UniProt P05230); assay: Binding affinity to FGF1 by surface plasmon-based solution affinity assay; how it was run: as §1
[8] = system: Plasma; assay: Anticoagulant activity in human plasma assessed as activated partial thromboplastin time; assay type: functional
How it was run: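 Pooled normal human plasma spiked with compound in PBS at 0.1 mg/mL (methods give a 0–100 μg/mL range); APTT elevation measured. Normal range 26–36 s. Values are means of two determinations.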

[9] = system: HUVEC; assay: Inhibition of VEGF-induced HUVEC cell proliferation; assay type: functional, cell-based; details: Homo sapiens; how it was run: as §2
[10] = system: Aorta; assay: Inhibition of angiogenesis in Sprague-Dawley rat aortic endothelium at 10 uM; assay type: functional, tissue-based
How it was run: (§3)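 Sprague-Dawley rats (2–4 months old): bisected 1 mm thoracic aortic rings embedded in Matrigel in EBM-2 with 2% FCS, no heparin. Compound added in triplicate, medium replenished every 48 h. Microvessel sprouting scored semiquantitatively by two assessors up to day 8. One-way ANOVA with Dunnett's test.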

[11] = system: HUVEC; assay: Inhibition of FGF1-induced HUVEC cell proliferation; assay type: functional, cell-based; details: Homo sapiens; how it was run: as §2
[12] = biological target: T2, Heparanase (Homo sapiens, UniProt Q9Y251); assay: Inhibition of human recombinant heparanase
T2 sequence (Q9Y251 whole entry): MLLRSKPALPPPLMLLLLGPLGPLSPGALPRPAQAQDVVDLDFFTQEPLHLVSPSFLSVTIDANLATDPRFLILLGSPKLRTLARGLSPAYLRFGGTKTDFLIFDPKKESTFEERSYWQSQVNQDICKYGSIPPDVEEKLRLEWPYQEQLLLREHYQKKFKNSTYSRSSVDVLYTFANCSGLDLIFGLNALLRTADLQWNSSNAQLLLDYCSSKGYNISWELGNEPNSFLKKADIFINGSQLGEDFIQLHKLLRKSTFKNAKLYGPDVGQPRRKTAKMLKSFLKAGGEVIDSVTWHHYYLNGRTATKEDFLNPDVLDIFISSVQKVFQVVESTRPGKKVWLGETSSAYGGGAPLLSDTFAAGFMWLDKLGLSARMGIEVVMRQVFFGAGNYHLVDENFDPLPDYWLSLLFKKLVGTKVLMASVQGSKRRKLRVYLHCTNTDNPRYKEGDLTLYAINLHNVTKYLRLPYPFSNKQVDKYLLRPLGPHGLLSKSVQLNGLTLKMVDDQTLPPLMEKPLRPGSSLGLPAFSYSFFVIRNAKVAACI
How it was run: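 Recombinant human heparanase assayed by ultrafiltration with 3H-labelled heparan sulfate as substrate (Km = 1.64 μM). Ki values with standard error were derived from inhibition response curves.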

[13] = system: B16; assay: Antitumor activity against mouse B16 cells transplanted in C57/BL6 mouse assessed as reduction in tumor volume at 15 mg/kg for 7 days measured on day 10; assay type: functional; details: read-out: TGI
How it was run: (§4)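 B16F1 cells grown in DMEM with 10% FCS, 5×10^5 cells in PBS implanted sc between the shoulder blades of C57 mice (n = 10). From day 3, compound given sc in PBS b.i.d. for 7 days at rotating sites. Tumors measured daily as l × w; p < 0.05 taken as significant.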

[14] = Apparent volume of distribution in Sprague-Dawley rat at 10 mg/kg, iv and 10 mg/kg, sc; assay type: ADME, organism-based; details: in vivo, read-out: Vz
How it was run: (§5)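 Male Sprague-Dawley rats (n = 2 per route), cannulated the day before. Compound given at 2.8 mg/mL in PBS: iv infusion over 5 min or sc between the scapulae, nominal 10 mg/kg. Arterial blood sampled up to 8 h into tubes with protease inhibitor, KF and EDTA; urine collected to 24 h. Plasma analyzed by LC-MS; noncompartmental analysis.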

[15] = Plasma clearance in Sprague-Dawley rat at 10 mg/kg, iv and 10 mg/kg, sc; assay type: ADME, organism-based; how it was run: as §5
[16] = system: B16; assay: Antitumor activity against mouse B16 cells transplanted in C57/BL6 mouse assessed as reduction in tumor volume at 30 mg/kg for 7 days measured on day 10; assay type: functional; details: read-out: TGI; how it was run: as §4
[17] = Half life in Sprague-Dawley rat at 10 mg/kg, sc; assay type: ADME, organism-based; parameters: dose 10 mg/kg, route subcutaneous; details: in vivo; how it was run: as §5
[18] = Half life in Sprague-Dawley rat at 10 mg/kg, iv; assay type: ADME, organism-based; parameters: dose 10 mg/kg, route intravenous; details: in vivo; how it was run: as §5
[19] = Bioavailability in Sprague-Dawley rat at 10 mg/kg, sc; assay type: ADME, organism-based; details: in vivo; how it was run: as §5
[20] = system: HUVEC; assay: Antiangiogenic activity against HUVEC assessed as inhibition of endothelial cell tube formation on ECM-derived protein matrix at 100 uM by phase contrast microscopy; assay type: functional, cell-based; details: Homo sapiens
How it was run: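 HUVECs at passage 4–5 (70–80% confluent) suspended in EGM2 with all supplements except heparin at 4×10^5 cells/mL, mixed 1:1 with compound (final 10, 50, 100 μM), plated in triplicate on growth factor-reduced Matrigel. Incubated 18 h; tubes scored by phase-contrast microscopy. Untreated cells as control; one-way ANOVA with Dunnett's test.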

[21] = system: Aorta; assay: Inhibition of angiogenesis in Sprague-Dawley rat aortic endothelium at 50 uM; assay type: functional, tissue-based; how it was run: as §3

Fibroblast growth factor 2, sequence (P09038 143-288 limits assumed): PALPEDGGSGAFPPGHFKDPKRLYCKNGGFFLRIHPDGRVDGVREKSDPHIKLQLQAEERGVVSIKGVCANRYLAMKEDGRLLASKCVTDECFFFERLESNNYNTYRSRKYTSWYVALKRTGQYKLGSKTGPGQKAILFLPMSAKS
Fibroblast growth factor 1, sequence (P05230 whole entry): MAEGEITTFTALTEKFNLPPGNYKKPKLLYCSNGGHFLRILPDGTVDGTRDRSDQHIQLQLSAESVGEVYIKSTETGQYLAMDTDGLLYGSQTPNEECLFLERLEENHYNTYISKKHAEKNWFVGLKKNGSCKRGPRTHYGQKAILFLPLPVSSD

| Molecule | Activity [1] | Activity [2] [s] | Kd [3] [nM] | Kd [4] [nM] | LC50 [5] [µM] | Kd [7] [nM] | Time [8] [s] | Ki [12] [nM] | inhibition in vivo at 15 mg/kg [13] [%] | clearance [15] [mL/min/kg] | inhibition in vivo at 30 mg/kg [16] [%] | half-life [17] [min] | half-life [18] [min] | also measured |
| --- | --- | --- | --- | --- | --- | --- | --- | --- | --- | --- | --- | --- | --- | --- |
| O=S(=O)([O-])OC[C@H]1O[C@H](OCc2ccccc2)[C@@H](O[C@H]2O[C@H](COS(=O)(=O)[O-])[C@@H](OS(=O)(=O)[O-])[C@H](O[C@H]3O[C@H](COS(=O)(=O)[O-])[C@@H](OS(=O)(=O)[O-])[C@H](O[C@H]4O[C@H](COS(=O)(=O)[O-])[C@@H](OS(=O)(=O)[O-])[C@H](OS(=O)(=O)[O-])[C@@H]4OS(=O)(=O)[O-])[C@@H]3OS(=O)(=O)[O-])[C@@H]2OS(=O)(=O)[O-])[C@@H](OS(=O)(=O)[O-])[C@@H]1OS(=O)(=O)[O-].[Na+].[Na+].[Na+].[Na+].[Na+].[Na+].[Na+].[Na+].[Na+].[Na+].[Na+].[Na+].[Na+] | Toxic | 281.1 | 129 | 21 | > 100 | 0.24 | 417.9 | 280 | – | – | – | – | – | Activity [6]: Active; Activity [9]: Active; Activity [10]: Active; Activity [11]: Active |
| CCCCCCCCO[C@H]1O[C@H](COS(=O)(=O)[O-])[C@@H](OS(=O)(=O)[O-])[C@H](OS(=O)(=O)[O-])[C@@H]1O[C@H]1O[C@H](COS(=O)(=O)[O-])[C@@H](OS(=O)(=O)[O-])[C@H](O[C@H]2O[C@H](COS(=O)(=O)[O-])[C@@H](OS(=O)(=O)[O-])[C@H](O[C@H]3O[C@H](COS(=O)(=O)[O-])[C@@H](OS(=O)(=O)[O-])[C@H](OS(=O)(=O)[O-])[C@@H]3OS(=O)(=O)[O-])[C@@H]2OS(=O)(=O)[O-])[C@@H]1OS(=O)(=O)[O-].[Na+].[Na+].[Na+].[Na+].[Na+].[Na+].[Na+].[Na+].[Na+].[Na+].[Na+].[Na+].[Na+] | Toxic | 79.5 | 160 | 18 | > 100 | 0.118 | 96.7 | 330 | 64 | 0.2 | 86 | 102 | 102 | Vd [14]: 0.026 L/kg; bioavailability [19]: 67% |
| MUPARFOSTAT SODIUM | – | > 500 | – | – | – | – | – | – | – | – | – | – | – | inhibition [20]: 58%; TIME [8]: > 0.139 h |
| CCCCCCCCO[C@H]1O[C@H](COS(=O)(=O)[O-])[C@@H](OS(=O)(=O)[O-])[C@H](OS(=O)(=O)[O-])[C@@H]1O[C@H]1O[C@H](COS(=O)(=O)[O-])[C@@H](OS(=O)(=O)[O-])[C@H](O[C@H]2O[C@H](COS(=O)(=O)[O-])[C@@H](OS(=O)(=O)[O-])[C@H](O[C@H]3O[C@H](COS(=O)(=O)[O-])[C@@H](OS(=O)(=O)[O-])[C@H](O[C@H]4O[C@H](COS(=O)(=O)[O-])[C@@H](OS(=O)(=O)[O-])[C@H](OS(=O)(=O)[O-])[C@@H]4OS(=O)(=O)[O-])[C@@H]3OS(=O)(=O)[O-])[C@@H]2OS(=O)(=O)[O-])[C@@H]1OS(=O)(=O)[O-].[Na+].[Na+].[Na+].[Na+].[Na+].[Na+].[Na+].[Na+].[Na+].[Na+].[Na+].[Na+].[Na+].[Na+].[Na+].[Na+] | Toxic | 124.4 | 82 | 1.5 | > 100 | 0.161 | 250.8 | 350 | 42 | 1.4 | 94 | 66 | 66 | Activity [21]: Active |
